Converted amounts (≈) assume the structure as drawn.
Key:
[1] = Cytotoxicity against human BC1 cells; type: functional, cell-based
Method in brief: (§1)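 Human cancer cell lines: epidermoid carcinoma KB, breast cancer BC1 and small cell lung cancer NCI-H187. Colorimetric cytotoxicity method of Skehan and co-workers, with ellipticine as reference.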

[2] = test system: Mycobacterium tuberculosis; assay: Antimycobacterial activity against Mycobacterium tuberculosis H37Ra by Alamar blue assay; type: functional
Method in brief: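 Microplate Alamar Blue Assay (MABA) against strain H37Ra, with isoniazid and kanamycin sulfate as positive-control drugs.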

NCI-H187 = assay: Cytotoxicity against human NCI-H187 cells; type: functional, cell-based; method in brief: as §1
KB = assay: Cytotoxicity against human KB cells; type: functional, cell-based; method in brief: as §1
Plasmodium falciparum = assay: Antimalarial activity against Plasmodium falciparum K1 by [3H]hypoxanthine uptake; type: functional, organism-based
Method in brief: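 P. falciparum K1 (multidrug-resistant strain) kept in culture after Trager and Jensen; in vitro microculture radioisotope assay per Desjardins. Parasite growth read as [3H]-hypoxanthine uptake; IC50 = concentration giving 50% reduction in growth. Artemisinin as positive control.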

SMILES	IC50 [1] [µg/mL]	MIC [2] [µg/mL]	IC50 (NCI-H187) [µg/mL]	IC50 (KB) [µg/mL]	IC50 (Plasmodium falciparum) [µg/mL]
Cc1c2ccncc2c(C)c2c1[nH]c1ccccc12 [ELLIPTECINE]	0.26 (≈ 1.06 µM)	–	–	–	–
NNC(=O)c1ccncc1 [ISONIAZID]	–	0.05 (≈ 0.365 µM)	–	–	–
C=CC(=C)CC[C@]1(C)[C@H]2C[C@H](OC(=O)CC(C)C)C=C3[C@H](OC(C)=O)O[C@H](OC(C)=O)[C@@]32[C@H](OC)C[C@@H]1C (relative stereo) [CASEARGREWIIN A]	4.6 (≈ 8.64 µM)	12.5 (≈ 23.5 µM)	0.9 (≈ 1.69 µM)	8.7 (≈ 16.3 µM)	2.9 (≈ 5.44 µM)
C=C/C(C)=C\C[C@]1(C)[C@H](C)[C@@H](OC(C)=O)[C@H](O)[C@@]23C(=C[C@H](OC(=O)CC(C)C)C[C@@H]12)[C@@H](OC(C)=O)O[C@H]3OC(C)=O (relative stereo) [CASEARGREWIIN C]	2 (≈ 3.47 µM)	25 (≈ 43.4 µM)	0.3 (≈ 0.52 µM)	1.9 (≈ 3.29 µM)	3 (≈ 5.2 µM)
C=C/C(C)=C\C[C@]1(C)[C@H](C)CC[C@@]23C(=C[C@H](O)C[C@@H]12)[C@@H](OC(C)=O)O[C@H]3OC(C)=O [CASEARGREWIIN D]	0.1 (≈ 0.239 µM)	12.5 (≈ 29.9 µM)	1.5 (≈ 3.58 µM)	1.3 (≈ 3.11 µM)	3.3 (≈ 7.88 µM)
C=CC(=C)CC[C@]1(C)[C@H]2C[C@H](OC(=O)C(C)CC)C=C3[C@H](OC(C)=O)O[C@H](OC(C)=O)[C@@]32[C@H](O)C[C@@H]1C (relative stereo)	2.5 (≈ 4.82 µM)	12.5 (≈ 24.1 µM)	5.3 (≈ 10.2 µM)	2.8 (≈ 5.4 µM)	3.1 (≈ 5.98 µM)
C=C/C(C)=C\C[C@]1(C)[C@H](C)[C@@H](OC(=O)/C=C/c2ccc(O)cc2)[C@H](O)[C@@]23C(=C[C@H](OC(=O)CCC)C[C@@H]12)[C@@H](OC(C)=O)O[C@H]3OC(C)=O (relative stereo) [CASEARGREWIIN B]	1.9 (≈ 2.85 µM)	12.5 (≈ 18.7 µM)	1.5 (≈ 2.25 µM)	2.3 (≈ 3.45 µM)	2.4 (≈ 3.6 µM)
C[C@@H]1CC[C@H]2[C@@H](C)C(=O)O[C@@H]3O[C@@]4(C)CC[C@@H]1[C@]32OO4 [ARTEMISININ]	–	–	–	–	0.001 (≈ 0.00354 µM)
NC[C@H]1O[C@H](O[C@H]2[C@H](O)[C@@H](O[C@H]3O[C@H](CO)[C@@H](O)[C@H](N)[C@H]3O)[C@H](N)C[C@@H]2N)[C@H](O)[C@@H](O)[C@@H]1O.O=S(=O)(O)O [KANAMYCIN SULFATE]	–	2.5	–	–	–
C=CC(=C)CC[C@]1(C)[C@H]2C[C@H](OC(=O)C(C)CC)C=C3[C@H](OC(C)=O)O[C@H](OC(C)=O)[C@@]32[C@H](OC)C[C@@H]1C (relative stereo)	4 (≈ 7.51 µM)	12.5 (≈ 23.5 µM)	0.8 (≈ 1.5 µM)	7.6 (≈ 14.3 µM)	3.2 (≈ 6.01 µM)

Source: ChEMBL document CHEMBL1142576, “New bioactive clerodane diterpenoids from the bark of Casearia grewiifolia” (J Nat Prod, 2005)
